Experimental data as given in publication PMC5621765 (Nature biomedical engineering, 2017).

Assays:
[1] = test system: OVCAR-8 conditioned media; assay: Cleavage of MMP9 substrate by OVCAR-8 conditioned media; type: biochemical, human
mouse MMP9 = mouse MMP9 (Mus musculus, UniProt P41245); assay: Cleavage of substrate by mouse MMP9; type: biochemical
OVCAR-8 tumour nodules = assay: HE4 blood ELISA in orthotopic OVCAR-8 ovarian cancer model; type: in vivo, mouse; details: blood biomarker, plasma ELISA; n = 10
Procedure, shortened: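 Female NCr nude mice, 3–4 weeks old, were injected intraperitoneally with 2 × 10⁶ luciferase-expressing OVCAR-8 cells; tumour burden was followed by IVIS luminescence. About 200 μL blood was spiked with EDTA to a final 5 mM and cells were pelleted. Plasma was stored at -20 °C, then HE4 measured by quantikine ELISA per kit protocol.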

Chain of mouse MMP9 (P41245 108-730): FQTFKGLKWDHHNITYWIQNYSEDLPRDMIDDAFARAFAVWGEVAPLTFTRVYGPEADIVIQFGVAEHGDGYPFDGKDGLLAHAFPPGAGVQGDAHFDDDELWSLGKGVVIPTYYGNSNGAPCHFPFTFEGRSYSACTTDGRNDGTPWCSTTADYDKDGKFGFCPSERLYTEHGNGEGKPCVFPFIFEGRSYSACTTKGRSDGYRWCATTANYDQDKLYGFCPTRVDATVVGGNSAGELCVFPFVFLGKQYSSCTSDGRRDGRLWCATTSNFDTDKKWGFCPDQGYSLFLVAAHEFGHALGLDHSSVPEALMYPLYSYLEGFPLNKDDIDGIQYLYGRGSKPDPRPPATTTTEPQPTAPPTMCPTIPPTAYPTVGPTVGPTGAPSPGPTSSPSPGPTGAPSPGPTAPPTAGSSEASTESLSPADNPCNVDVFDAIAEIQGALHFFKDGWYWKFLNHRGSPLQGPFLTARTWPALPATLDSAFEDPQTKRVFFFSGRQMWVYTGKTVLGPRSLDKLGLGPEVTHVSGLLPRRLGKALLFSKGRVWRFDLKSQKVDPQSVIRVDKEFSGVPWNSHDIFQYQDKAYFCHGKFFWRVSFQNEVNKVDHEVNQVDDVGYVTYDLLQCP

Question: What does the source list for “5FAM-GGPLGVRGKK(CPQ2)-PEG2-C [MMP9 substrate]”?
Answer: cleavage by OVCAR-8 conditioned media [1]: can cleave; cleavage by mouse MMP9 (mouse MMP9): cleaves

Question: `CNC(=O)[C@@H](NC(=O)[C@H](CC(C)C)[C@H](O)C(=O)NO)C(C)(C)C` [Marimistat, reference compound] was tested. Which “inhibition of cleavage of MMP9 substrate by OVCAR-8 conditioned media” value [1] did it give?
Answer: can be inhibited

B1: HE4: clinical blood biomarker secreted by OVCAR-8 cells, measured by ELISA as comparator diagnostic (protein, UniProt Q14508 31-124, looked up)
WAP four-disulfide core …: EKTGVCPELQADQNCTQECVSDSECADNLKCCSAGCATFCSLPNDKEGSCPQVNINFPQLGLCRDQCQVDSQCPGQMKCCRNGCGKVSCVTPNF
Question: What does the source list for B1?
Answer: ROC-AUC at 2-weeks (OVCAR-8 tumour nodules): 0.51; ROC-AUC at 3-weeks (OVCAR-8 tumour nodules): 0.93
